Assay results published in ChEMBL document CHEMBL4196154, “Structure-Guided Design and Development of Potent and Selective Dual Bromodomain 4 (BRD4)/Polo-like Kinase 1 (PLK1) Inhibitors” (J Med Chem, 2018).
Active and inactive are the calls of the source. The rule behind the calls is not given here.

Columns and labels:
[1] = biological target: T1, Serine/threonine-protein kinase PLK1 (Homo sapiens, UniProt P53350); assay: Inhibition of human recombinant PLK1 by Z-Lyte assay
[2] = biological target: T2, Bromodomain-containing protein 4 (Homo sapiens, UniProt O60885); assay: Inhibition of BRD4-BD1 (unknown origin) incubated for 1 hr by AlphaScreen biotin-JQ1 competition assay
[3] = biological target: Bromodomain testis-specific protein (Homo sapiens, UniProt Q58F21); assay: Inhibition of BRDT-BD1 (unknown origin) incubated for 1 hr by AlphaScreen biotin-JQ1 competition assay
Method in brief: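 BD protein at 40 nM, Ni-coated acceptor and streptavidin donor beads each 25 μg/mL. Buffer 50 mM HEPES, 150 mM NaCl, 0.1% BSA, 0.01% Tween20, pH 7.5. Compounds delivered in DMSO. Run under low light, read after 1 h at room temperature.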

Homo sapiens = species on record: Homo sapiens; assay: Selectivity index, ratio of IC50 for inhibition of BRD4-BD1 (unknown origin) to IC50 for human recombinant PLK1
MOLM-13 = assay: Induction of cell cycle arrest in human MOLM13 assessed as accumulation at G1/G2 phase at 1 uM incubated for 24 hrs by propidium iodide staining based flow cytometry; assay type: functional
Method in brief: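 MOLM13 cells exposed to 1 μM compound for 24 h, then harvested, stained with propidium iodide and PI fluorescence measured on a flow cytometer for cell-cycle distribution.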

[4] = biological target: Serine/threonine-protein kinase PLK3 (Homo sapiens) (UniProt Q9H4B4); assay: Inhibition of human PLK3 expressed in mammalian expression system assessed as remaining enzyme activity at 1 uM
Method in brief: (§1)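 Single-concentration binding panel at 1 uM: BROMOscan (32 bromodomains) and KINOMEscan (468 kinases) competition-binding platforms. Reported as % of DMSO control.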

[5] = biological target: T2, Bromodomain-containing protein 4; assay: Inhibition of human BRD4-BD1 expressed in bacterial expression system assessed as remaining activity at 1 uM; method in brief: as §1
[6] = biological target: Serine/threonine-protein kinase PLK2 (Homo sapiens) (UniProt Q9NYY3); assay: Inhibition of human PLK2 expressed in mammalian expression system assessed as remaining enzyme activity at 1 uM; method in brief: as §1
[7] = biological target: T1, Serine/threonine-protein kinase PLK1; assay: Inhibition of human PLK1 expressed in mammalian expression system assessed as remaining enzyme activity at 1 uM; method in brief: as §1

T1 sequence (P53350 whole entry): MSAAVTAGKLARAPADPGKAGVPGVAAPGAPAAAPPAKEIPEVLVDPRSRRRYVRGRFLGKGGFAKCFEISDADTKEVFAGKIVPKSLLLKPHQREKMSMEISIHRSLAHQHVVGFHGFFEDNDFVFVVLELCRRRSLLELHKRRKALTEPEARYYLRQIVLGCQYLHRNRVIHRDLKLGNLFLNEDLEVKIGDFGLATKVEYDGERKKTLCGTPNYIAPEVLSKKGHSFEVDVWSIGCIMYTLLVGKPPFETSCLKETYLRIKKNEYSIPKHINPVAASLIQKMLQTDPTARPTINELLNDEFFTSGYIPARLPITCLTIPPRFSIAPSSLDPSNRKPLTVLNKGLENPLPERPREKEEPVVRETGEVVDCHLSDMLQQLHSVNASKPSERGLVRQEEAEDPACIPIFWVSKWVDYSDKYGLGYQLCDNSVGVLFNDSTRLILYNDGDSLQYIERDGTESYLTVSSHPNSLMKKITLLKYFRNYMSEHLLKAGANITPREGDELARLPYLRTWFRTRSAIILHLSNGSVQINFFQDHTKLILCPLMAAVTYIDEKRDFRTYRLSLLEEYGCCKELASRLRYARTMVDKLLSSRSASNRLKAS
Sequence of Serine/threonine-protein kinase PLK3 (Homo sapiens) (Q9H4B4 whole entry, looked up): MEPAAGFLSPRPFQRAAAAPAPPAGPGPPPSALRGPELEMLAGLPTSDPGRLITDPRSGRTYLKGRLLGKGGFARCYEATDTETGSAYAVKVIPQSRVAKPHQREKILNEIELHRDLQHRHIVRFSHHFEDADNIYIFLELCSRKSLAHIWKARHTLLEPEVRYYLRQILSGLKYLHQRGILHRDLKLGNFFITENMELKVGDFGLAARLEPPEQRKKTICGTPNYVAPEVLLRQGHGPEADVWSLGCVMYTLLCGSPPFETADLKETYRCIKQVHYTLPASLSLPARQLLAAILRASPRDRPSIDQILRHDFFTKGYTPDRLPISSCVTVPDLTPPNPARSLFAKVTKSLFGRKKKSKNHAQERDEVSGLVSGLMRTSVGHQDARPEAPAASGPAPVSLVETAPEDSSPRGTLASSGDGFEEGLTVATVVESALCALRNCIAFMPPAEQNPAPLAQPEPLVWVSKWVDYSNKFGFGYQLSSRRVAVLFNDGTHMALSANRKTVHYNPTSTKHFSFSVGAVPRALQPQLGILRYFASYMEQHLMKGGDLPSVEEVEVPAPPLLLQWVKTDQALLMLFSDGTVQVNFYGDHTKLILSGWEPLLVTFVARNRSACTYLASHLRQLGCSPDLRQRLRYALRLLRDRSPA
Sequence of Serine/threonine-protein kinase PLK2 (Homo sapiens) (Q9NYY3 whole entry, looked up): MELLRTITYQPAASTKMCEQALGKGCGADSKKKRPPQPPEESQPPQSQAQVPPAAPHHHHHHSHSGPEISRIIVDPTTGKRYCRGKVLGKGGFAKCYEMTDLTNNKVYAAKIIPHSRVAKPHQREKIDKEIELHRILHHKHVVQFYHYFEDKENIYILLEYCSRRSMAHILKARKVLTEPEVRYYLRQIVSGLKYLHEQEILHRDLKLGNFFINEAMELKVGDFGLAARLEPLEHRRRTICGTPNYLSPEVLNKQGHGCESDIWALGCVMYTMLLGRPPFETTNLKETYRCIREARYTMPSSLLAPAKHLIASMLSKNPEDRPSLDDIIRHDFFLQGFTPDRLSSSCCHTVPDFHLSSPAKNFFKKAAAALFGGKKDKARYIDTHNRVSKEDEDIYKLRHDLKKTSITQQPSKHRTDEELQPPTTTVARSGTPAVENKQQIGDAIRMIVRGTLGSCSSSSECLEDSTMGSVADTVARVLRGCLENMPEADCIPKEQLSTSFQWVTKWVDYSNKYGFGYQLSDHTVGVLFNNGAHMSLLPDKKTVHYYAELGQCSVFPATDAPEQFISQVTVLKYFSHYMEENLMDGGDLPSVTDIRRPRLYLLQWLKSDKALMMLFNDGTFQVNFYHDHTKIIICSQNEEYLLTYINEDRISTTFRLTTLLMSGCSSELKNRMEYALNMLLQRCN

SMILES | IC50 [1] | IC50 [2] | IC50 [3] | also measured
COc1cc(C(=O)NC2CCN(C)CC2)ccc1Nc1ncc2c(n1)N(C1CCOCC1)[C@H](CC(C)C)C(=O)N2C | 322 nM | > 50000 nM | > 50000 nM | –
CC[C@@H]1C(=O)N(C)c2cnc(Nc3ccc(C(=O)NC4CCN(C)CC4)cc3OC)nc2N1C(C)C | 4 nM | 186 nM | – | –
COc1cc(C(=O)NCCN(C)C)ccc1Nc1ncc2c(n1)N(C1CCCC1)[C@H](C)C(=O)N2C | 21 nM | 104 nM | 392 nM | –
CCC[C@@H]1C(=O)N(C)c2cnc(Nc3ccc(C(=O)NC4CCN(C)CC4)cc3OC)nc2N1C1CCCC1 | 9.9 nM | 2580 nM | 8470 nM | Ratio IC50 (Homo sapiens): > 250
COc1cc(C(=O)NC2CCN(C)CC2)ccc1Nc1ncc2c(n1)N(C1CCCCC1)[C@H](C)C(=O)N2C | 8.6 nM | 310 nM | 750 nM | –
COc1cc(C(=O)NC2CCN(C)CC2)ccc1Nc1ncc2c(n1)N(C1CCCC1)[C@@H](C)C(=O)N2C | 8.7 nM | 107 nM | 229 nM | –
CC[C@@H]1C(=O)Nc2cnc(Nc3ccc(C(=O)NC4CCN(C)CC4)cc3OC)nc2N1C(C)C | 2620 nM | > 10000 nM | – | Ratio IC50 (Homo sapiens): > 250
COc1cc(C(=O)NC2CCN(C)CC2)ccc1Nc1ncc2c(n1)N(C(C)C)[C@H](C)C(=O)N2C | 25.2 nM | 421 nM | 978 nM | –
COc1cc(C(=O)NCCc2ccccc2)ccc1Nc1ncc2c(n1)N(C1CCCC1)[C@H](C)C(=O)N2C | 27 nM | 183 nM | 558 nM | –
COc1cc(C(=O)NC2CCNCC2)ccc1Nc1ncc2c(n1)N(C1CCCC1)[C@H](C)C(=O)N2C | 9 nM | 109 nM | 560 nM | –
C[C@@H]1C(=O)N(C)c2cnc(Nc3ccc(C(=O)NC4CCN(C)CC4)cc3OC3CCCC3)nc2N1C1CCCC1 | 40 nM | 28 nM | 102 nM | Activity (MOLM-13): Active
COc1cc(C(=O)N2CCCCC2)ccc1Nc1ncc2c(n1)N(C1CCCC1)[C@H](C)C(=O)N2C | 95 nM | 94 nM | 369 nM | –
CC[C@@H]1C(=O)N(C)c2cnc(Nc3ccc(C(=O)NC4CCN(C)CC4)cc3OC)nc2N1C1CCCCC1 | 4 nM | 650 nM | – | –
C[C@H]1C(=O)N(C)c2cnc(Nc3ccc(C(=O)NC4CCN(C)CC4)cc3OC3CCCC3)nc2N1C1CCCC1 | 127 nM | 59 nM | 245 nM | –
COC(=O)c1ccc(Nc2ncc3c(n2)N(C2CCCC2)[C@H](C)C(=O)N3C)c(OC2CCCC2)c1 | 457 nM | 253 nM | 933 nM | –
CC[C@@H]1C(=O)Nc2cnc(Nc3ccc(C(=O)NC4CCN(C)CC4)cc3OC)nc2N1C1CCCCC1 | 37.2 nM | > 10000 nM | – | Ratio IC50 (Homo sapiens): > 250
COc1cc(C(=O)NC2CCN(C)CC2)ccc1Nc1ncc2c(n1)N(C1CCCC1)[C@H](C)C(=O)N2C | 1.1 nM | 84 nM | 342 nM | Activity [4]: 0.3 to 0.5%; Activity [5]: 12%; Activity [6]: 0.3 to 0.5%; Activity [7]: 0.3 to 0.5%
COc1cc(C(=O)NC2CCCCC2)ccc1Nc1ncc2c(n1)N(C1CCCC1)[C@H](C)C(=O)N2C | 160 nM | 107 nM | 378 nM | –
CN1CCC(NC(=O)c2ccc(Nc3ncc4c(n3)N(C3CCCC3)CC(=O)N4C)c(OC3CCCC3)c2)CC1 | – | 690 nM | 3540 nM | –
CCC[C@@H]1C(=O)N(C)c2cnc(Nc3ccc(C(=O)NC4CCN(C)CC4)cc3OC3CCCC3)nc2N1C1CCCC1 | 47 nM | 596 nM | 1950 nM | –
COc1cc(C(=O)NC2CCN(C)CC2)ccc1Nc1ncc2c(n1)N(C(C)C)[C@H](CC(C)C)C(=O)N2C | 218 nM | 41900 nM | – | –
COc1cc(C(=O)NC2CCN(C)CC2)ccc1Nc1ncc2c(n1)N(C1CCCC1)CC(=O)N2C | 54.1 nM | 6630 nM | 26000 nM | –
